Compound activity as filed in PubChem BioAssay.
MC4R barr agon: human MC4R agonism via beta-arrestin; AID 540308; U2OS MC4R beta-arrestin complementation, luminescence; percent of melanotan II response, DMSO zero; activation, % at 8.9 µM; actives 0.98% (n = 360,000);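 active = activation above a per-plate cutoff, the mean activation of sample wells on that plate plus 3 SD, cut at about 8% in these data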
AI-2 QS modul: modulators of Vibrio harveyi AI-2 quorum sensing system | activity change, % at 7.5 µM | Vibrio harveyi JMH597 AI-2 luminescence/OD600 ratio, 9 h; active compounds read low; strain lacks LuxN and CqsS sensors; 0 = neutral-control median | AID 2094 | actives 0.4% (n = 300,000); in the data active = activity change below about -75%, passing the limit was not always enough;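 note: luminescence divided by OD600 gain over 9 h not by final OD600 alone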
NTR1 ag: NTR1 (human) agonism | P30989 | NTR1-U2OS beta-arrestin-GFP spot imaging, agonist mode | activation, % at 20 µM | actives 0.17% (n = 330,000) | AID 493036;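 active = activation at or above 40% of the spot to cytoplasm intensity ratio, with at least 20 cells analyzed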;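 note: 0% = DMSO without peptide and 100% = 100 nM NTR1 peptide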
Target sequence (P30989 whole entry, looked up): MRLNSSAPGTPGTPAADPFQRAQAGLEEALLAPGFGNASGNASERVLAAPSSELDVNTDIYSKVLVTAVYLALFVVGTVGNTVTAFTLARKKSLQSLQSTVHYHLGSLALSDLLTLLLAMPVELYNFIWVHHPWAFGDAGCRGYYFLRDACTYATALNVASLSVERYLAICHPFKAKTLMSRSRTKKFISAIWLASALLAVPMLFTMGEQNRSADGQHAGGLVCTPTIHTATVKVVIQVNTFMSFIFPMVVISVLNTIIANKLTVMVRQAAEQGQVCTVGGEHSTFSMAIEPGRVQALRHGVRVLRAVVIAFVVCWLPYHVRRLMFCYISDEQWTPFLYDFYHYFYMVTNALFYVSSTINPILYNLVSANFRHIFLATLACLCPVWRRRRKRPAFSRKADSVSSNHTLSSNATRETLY
MC4R antagonist: antagonists of human melanocortin 4 receptor (MC4R). P32245. MC4R-expressing cells, MTII-stimulated cAMP, LANCE TR-FRET. inhibition, % at 6.5 µM. actives 0.48% (n = 360,000). AID 540295;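 active = inhibition above its plate's cutoff, the mean of tested wells on that plate plus 3 SD, cut at about 29% in these data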;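 note: 0% = Melanotan II alone and 100% = Melanotan II plus saturating MCL0020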
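Assay system: human MC4R-expressing U2OS cells; reagent: Melanotan II stimulation of cells; dosing: 6.5 µM single dose; timing: compound 30 min, challenge 1 h, detection 1 h; signal: TR-FRET cAMP assay; replicates: one well per compound, no replicates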
MC4R barr ag: human MC4R beta-arrestin agonism confirmation. shares compounds with MC4R barr agon. U2OS MC4R beta-arrestin recruitment, luminescence; scaled DMSO 0%, Melanotan II 100%. activation, % at 8.9 µM. actives 31% (n = 2,400). AID 602192;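 active = mean activation across replicates above the hit cutoff set in the earlier primary screen, cut at about 8% in these data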
MOR-DOR barr ag: activates mu-delta opioid heterodimer, MC4R agonist counter-screen | activation, % at 9.2 µM | shares compounds with MC4R barr agon | actives 5.8% (n = 2,400) | U2OS PathHunter beta-arrestin, beta-gal luminescence; percent of deltorphin B response, DMSO zero | AID 602194;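 active = mean activation across replicates exceeds the hit threshold derived in the earlier primary screen, cut at about 18% in these data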;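 note: 100% = deltorphin B at 0.9 µM final and 0% = DMSO alone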
Starred values were filed as active, the others as inactive; x = not tested or not shown. Hits are enriched below; roughly 1.8% of the tested compounds scored in any of these assays.

SMILES	MC4R barr agon	AI-2 QS modul	NTR1 ag	MC4R antagonist	MC4R barr ag	MOR-DOR barr ag
CN(Cc1cccc(Cl)c1)C(=O)C1CCC(=O)N(C2CC2)C1 (stereo not given)	-1	8	-1	3	x	x
CCOC(OCC)c1nc(N)[nH]c(=O)c1CCCCc1ccccc1	-2	x	x	-3	x	x
O=C(CSc1nc2c(sc3ccccc32)c(=O)n1Cc1ccccc1)NCC1CCCO1 (stereo not given)	-2	6	0	2	x	x
NC(=O)C(CCc1nc2ccccc2[nH]1)NS(=O)(=O)c1ccccc1 (stereo not given)	0	x	x	9	x	x
COc1ccc2nc3sc(C(=O)NCCCN4CCc5ccccc5C4)cc3cc2c1	-1	-2	0	-3	x	x
CC1CC(=O)Nc2ccccc2N1C(=O)CSc1nnnn1C (stereo not given)	0	x	3	7	x	x
CCCn1c(SC(C)C(=O)NCC2CCCO2)nc2sc(CC)cc2c1=O (stereo not given)	-2	54	1	1	x	x
O=C(c1ccc(NS(=O)(=O)c2ccc3c(c2)OCCO3)cc1)N1CCCCC1	0	22	1	15	x	x
Cc1c(CCOC(=O)CC23CC4CC(CC(C)(C4)C2)C3)sc[n+]1CC(=O)c1ccccc1	9.8*	22	28	-4	20*	5
COc1cc2c(-c3ccccc3)c(C)oc2cc1/C=N/NC(N)=S	16*	4	3	23	8.7*	10
Cc1ccc(C2(c3ccccc3)NC(=O)N(CC(=O)NCc3ccco3)C2=O)cc1C (stereo not given)	1	x	0	7	x	x
COc1ccc(NC(=O)c2c(Nc3ccccc3)sc(C(=O)c3ccc(F)cc3)c2N)cc1	12*	5	12	1	14*	9
CCOC(=O)c1c(C)[nH]c(C(=O)Cn2nnc(-c3ccccc3)n2)c1C	13*	22	0	2	2	9
O=C(OCC(=O)c1c[nH]c2ccccc12)c1cc2ccccc2cc1O	12*	-38	10	-1	3	3
COc1ccc(S(=O)(=O)N2CCCCCC2)cc1C(=O)N(C)Cc1cccs1	-1	9	1	3	x	x
Cc1ccc(Cl)cc1N1CCN(S(=O)(=O)c2ccc3[nH]c(=O)ccc3c2)CC1	10*	23	3	7	11*	4
CC1CN(S(=O)(=O)c2cccc(C(=O)NCCC3=CCCCC3)c2)CC(C)O1 (stereo not given)	-3	1	1	1	x	x
N#Cc1c(-c2ccccc2)c(C#N)c2nc3ccccc3n2c1N	11*	8	8	8	1	4
Cc1ccc(SCC(=O)Nc2cccc(C)c2)cc1	-2	3	-1	-1	x	x
COCCN(C(=O)COC(=O)CSc1ccc(Cl)cc1)c1c(N)n(CC(C)C)c(=O)[nH]c1=O	-4	x	0	0	x	x
O=C(Cc1ccc([N+](=O)[O-])cc1)NCc1cccnc1	-1	6	0	-1	x	x
COc1cc(NC(=O)c2cccs2)c(OC)cc1NC(=O)CCC(=O)Nc1ccc(C)cc1	13*	8	4	12	3	1
CC(=O)N1CCc2cc(S(=O)(=O)NCC(=O)NCc3ccc(Cl)cc3)ccc21	0	5	0	3	x	x
Cc1cccn2c(=O)c3cc(C(=O)NCCc4ccccc4)sc3nc12	18*	13	8	0	13*	3
Cc1cc(C)cc(NC(=O)Cn2nnc(C(=O)NCCc3ccccc3)c2N)c1	1	18	2	0	x	x
COc1ccc(Cc2nnc(NC(=O)CSc3ccccc3)s2)cc1	14*	20	4	-6	3	3
CCSc1nnc(NC(=O)c2cccc3ccccc23)s1	14*	17	1	4	6	4
S=c1[nH]nc(-c2cccs2)n1/N=C/c1cn(-c2ccccc2)nc1-c1cccs1	10*	27	8	25	1	4
